Data as given in article PMC4207547 (Journal of Medicinal Chemistry, 2014).

System: CXCR1
Assay: not given
Settings: cited from earlier work

Compound | effect on CXCL8 binding to CXCR1, in words
CC(C)Cc1ccc([C@@H](C)C(=O)NS(C)(=O)=O)cc1 [reparixin, Reparixin] | no effect

Target: T1, CXCR2 (Homo sapiens, UniProt P25025)
T1 sequence (P25025 1-360): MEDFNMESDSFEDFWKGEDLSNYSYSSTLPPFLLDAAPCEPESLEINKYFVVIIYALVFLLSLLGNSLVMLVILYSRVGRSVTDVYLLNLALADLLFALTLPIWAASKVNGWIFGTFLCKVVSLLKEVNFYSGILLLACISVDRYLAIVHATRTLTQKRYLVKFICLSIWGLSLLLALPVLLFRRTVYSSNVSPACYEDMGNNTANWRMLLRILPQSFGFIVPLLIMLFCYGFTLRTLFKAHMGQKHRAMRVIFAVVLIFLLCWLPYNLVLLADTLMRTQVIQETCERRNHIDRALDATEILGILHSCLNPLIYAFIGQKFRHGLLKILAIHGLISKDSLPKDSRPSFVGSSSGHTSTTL
Assay: CXCL1-stimulated Ca2+ flux in whole human neutrophils
Format: cell-based
Settings: CXCL1-stimulated Ca2+ flux, hPMNs
Method in brief: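 Human neutrophils were isolated from blood by dextran sedimentation, Histopaque 1077 gradient and hypotonic RBC lysis (>95% pure, >98% viable). Cells were loaded with FLIPR Calcium 3 dye in HEPES-buffered Ca/Mg-free HBSS with compound or 1% DMSO for 30 min at 37 °C, then resuspended in HEPES-HBSS with Ca2+/Mg2+ and challenged with CXCL1.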

Compound | fold improvement in potency relative to 2-carboxylate 51 [fold] | fold reduction in activity relative to 7 | fold lower potency than 60 [fold]
COC(=O)c1ccccc1CSc1ccc(C(=O)Nc2ccc(F)cc2)cn1 [Compound 50, Methyl 2-((5-(4-Fluorophenylcarbamoyl)pyridin-2-ylthio)methyl)benzoate] | 2 | – | –
O=C(Nc1ccc(F)cc1)c1ccc(SCc2ccccc2-c2nn[nH]n2)nc1 [Compound 52, 6-(2-(2H-Tetrazol-5-yl)benzylthio)-N-(4-fluorophenyl)nicotinamide] | ~10 | – | –
CC1(C)OB(c2ccccc2CSc2ccc(C(=O)Nc3ccc(F)cc3)cn2)OC1(C)C [Compound 53, N-(4-Fluorophenyl)-6-(2-(4,4,5,5-tetramethyl-1,3,2-dioxaborolan-2-yl)benzylthio)nicotinamide] | – | approximately 7 fold | –
O=C(Nc1ccc(OC(F)(F)F)cc1)c1ccc(SCc2ccccc2B(O)O)nc1 [Compound 54, 2-((5-(4-(Trifluoromethoxy)phenylcarbamoyl)pyridin-2-ylthio)methyl)phenylboronic acid] | – | 7 fold | –
O=C(Nc1ccncc1)c1ccc(SCc2ccccc2B(O)O)nc1 [Compound 57, 2-((5-(Pyridin-4-ylcarbamoyl)pyridin-2-ylthio)methyl)phenylboronic acid] | – | 14 fold | –
O=C(Nc1ccc(O)cc1)c1ccc(SCc2ccccc2B(O)O)nc1 [Compound 58, 2-((5-(4-Hydroxyphenylcarbamoyl)pyridin-2-ylthio)methyl)phenylboronic acid] | – | 3 fold | –
O=C(Nc1ccc(F)cn1)c1ccc(SCc2ccccc2B(O)O)nc1 [Compound 59, 2-((5-(5-Fluoropyridin-2-ylcarbamoyl)pyridin-2-ylthio)methyl)phenylboronic acid] | – | 8 fold | –
O=C(c1ccc(SCc2ccccc2B(O)O)nc1)N(Cc1ccncc1)c1ccc(F)cc1 [Compound 61, 2-((5-((4-Fluorophenyl)(pyridin-4-ylmethyl)carbamoyl)pyridin-2-ylthio)methyl)phenylboronic acid] | – | – | 11

Same assay, conditions: hPMNs; SAR discussion

Compound | activity against CXCL1-stimulated Ca2+ flux, in words
O=C(Nc1ccc(F)cc1)c1ccc(SC2CCOC2=O)nc1 (stereo not shown) [Compound 9, N-(4-Fluorophenyl)-6-(2-oxotetrahydrofuran-3-ylthio)nicotinamide] | loss of activity
O=C(Nc1ccc(F)cc1)c1ccc(SCS(=O)(=O)c2ccccc2)nc1 [Compound 10, N-(4-Fluorophenyl)-6-(phenylsulfonylmethylthio)nicotinamide] | loss of activity
O=C(Nc1ccc(F)cc1)c1ccc(SC[N+](=O)[O-])nc1 [Compound 11, N-(4-Fluorophenyl)-6-(nitromethylthio)nicotinamide] | loss of activity
CCOP(=O)(CSc1ccc(C(=O)Nc2ccc(F)cc2)cn1)OCC [Compound 12, Diethyl (5-(4-fluorophenylcarbamoyl)pyridin-2-ylthio)methylphosphonate] | loss of activity

Other lines, results leading:

activity against CXCL1-stimulated Ca2+ flux, in words | Compound
loss of activity | O=C(Nc1ccc(F)cc1)c1ccc(Sc2ccccc2)nc1 [Compound 45, N-(4-Fluorophenyl)-6-(phenylthio)nicotinamide]
inactive | COC(=O)c1ccc(CSc2ccc(C(=O)Nc3ccc(F)cc3)cn2)cc1 [Compound 46, Methyl 4-((5-(4-Fluorophenylcarbamoyl)pyridin-2-ylthio)methyl)benzoate]
inactive | COC(=O)c1cccc(CSc2ccc(C(=O)Nc3ccc(F)cc3)cn2)c1 [Compound 48, Methyl 3-((5-(4-Fluorophenylcarbamoyl)pyridin-2-ylthio)methyl)benzoate]
abrogated all activity | O=C(O)c1ccc(NC(=O)c2ccc(SCc3ccccc3B(O)O)nc2)cc1 [Compound 55, 4-(6-(2-Boronobenzylthio)nicotinamido)benzoic acid]
abrogated all activity | O=C(Nc1ccc(-c2nn[nH]n2)cc1)c1ccc(SCc2ccccc2B(O)O)nc1 [Compound 56, 2-((5-(4-(2H-Tetrazol-5-yl)phenylcarbamoyl)pyridin-2-ylthio)methyl)phenylboronic acid]
completely devoid of activity | O=C(c1ccc(SCc2ccccc2B(O)O)nc1)N(CC1CCCCN1)c1ccc(F)cc1 (stereo not shown) [Compound 62, 2-((5-((4-Fluorophenyl)(piperidin-2-ylmethyl)carbamoyl)pyridin-2-ylthio)methyl)phenylboronic acid]
A similar finding | O=C(O)CN(C(=O)c1ccc(SCc2ccccc2B(O)O)nc1)c1ccc(F)cc1 [Compound 63, 2-(6-(2-Boronobenzylthio)-N-(4-fluorophenyl)nicotinamido)acetic acid]

Same assay, conditions: inhibition of CXCL1-stimulated Ca2+ flux in whole hPMNs; mean ± standard error

Compound | IC50 [µM]
N-(4-Fluorophenyl)-6-(4-(5-methyl-1,2,4-oxadiazol-3-yl)benzylthio)nicotinamide [Compound 18] | > 5

Same assay, conditions: read-out: inhibition of CXCL1-mediated intracellular Ca2+ release

Compound | inhibition at 5 µM [%]
O=C(Nc1ccc(F)cc1)c1ccc(SCC2CCCCO2)nc1 (stereo not shown) [Compound 13, N-(4-Fluorophenyl)-6-((tetrahydro-2H-pyran-2-yl)methylthio)nicotinamide] | > 50
O=C(Nc1ccc(F)cc1)c1ccc(SCc2ccncc2)nc1 [Compound 15, N-(4-Fluorophenyl)-6-(pyridin-4-ylmethylthio)nicotinamide] | > 50
O=C(Nc1ccc(F)cc1)c1ccc(SCC2CCOCC2)nc1 [Compound 17, N-(4-Fluorophenyl)-6-((tetrahydro-2H-pyran-4-yl)methylthio)nicotinamide] | > 50
O=C(Nc1ccc(F)cc1)c1ccc(SCC2CCCO2)nc1 (stereo not shown) [Compound 20, N-(4-Fluorophenyl)-6-((tetrahydrofuran-2-yl)methylthio)nicotinamide] | > 50
O=C(Nc1ccc(F)cc1)c1ccc(SCc2ccc([N+](=O)[O-])o2)nc1 [Compound 22, N-(4-Fluorophenyl)-6-((5-nitrofuran-2-yl)methylthio)nicotinamide] | > 50
O=C(Nc1ccc(F)cc1)c1ccc(SCc2ccccc2)nc1 [Compound 30, 6-(Benzylthio)-N-(4-fluorophenyl)nicotinamide] | > 50
O=C(Nc1ccc(F)cc1)c1ccc(SCc2ccc(Cl)c(Cl)c2)nc1 [Compound 43, 6-(3,4-Dichlorobenzylthio)-N-(4-fluorophenyl)nicotinamide] | > 50
